Laboratory results published in ChEMBL document CHEMBL1124654, “Synthesis and investigation of effects of 2-[4- [[(arylamino)carbonyl]amino]phenoxy]-2-methylpropionic acids on the affinity of hemoglobin for oxygen: structure-activity relationships” (1989).
Values joined by “and” are separate entries in the source; they are usually repeats but may differ in a detail not shown here. Equal entries are not always repeated.

How the values were obtained:
Type in all cases: functional
[1] = species on record: Homo sapiens; experiment: Ability of 1 mM compound to reduce affinity of hemoglobin for oxygen is assessed from 50% partial pressure of oxygen in intact red cells
In short: (§1)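 Intact red cells: 30-µL aliquots of fresh heparinized normal whole blood added to 5 mL of compound diluted in 0.1 M HEPES, pH 7.4; final hemoglobin 12.5 ± 0.5 µM by spectrophotometry. Equilibrated 30 min at 37 °C, then oxygenated in the instrument chamber. P50 (mmHg PO2 at 50% deoxygenation) read from the O2-dissociation curve. Initial screen at 1 mM in duplicate.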

[2] = target: Hemoglobin HbA (Homo sapiens) (UniProt P69905+P68871); experiment: Ratio of effect of compound on affinity of hemoglobin for oxygen to that of control
In short: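 Mean P50 with compound divided by mean P50 of the respective controls. P50 measured from O2-dissociation curves at 37 °C after 30 min in 0.1 M HEPES, pH 7.4, with hemoglobin at 12.5 ± 0.5 µM, in intact red cells or membrane-free hemoglobin.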

[3] = species on record: Homo sapiens; experiment: Ability of 1 mM to reduce affinity of hemoglobin for oxygen is assessed from 50% partial pressure of oxygen in membrane free hemoglobin solution
In short: (§2)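 Membrane-free hemoglobin: erythrocytes washed five times in 0.15 M NaCl, lysed in 5 volumes of water, filtered through paper and then down to 0.22 µm. Compound dissolved in 0.1 M HEPES, pH 7.4, hemoglobin added to a final 12.5 ± 0.5 µM, incubated 30 min at 37 °C. P50 taken from the O2-dissociation curve. Initial screen at 1 mM in duplicate.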

[4] = species on record: Homo sapiens; experiment: Ability of 0.5 mM to reduce affinity of hemoglobin for oxygen is assessed from 50% partial pressure of oxygen in membrane free hemoglobin solution; in short: as §2
[5] = species on record: Homo sapiens; experiment: Ability of 1 mM to reduce affinity of hemoglobin for oxygen is assessed from 50% partial pressure of oxygen in intact red cells; in short: as §1
[6] = species on record: Homo sapiens; experiment: Ability of 0.2 mM to reduce affinity of hemoglobin for oxygen is assessed from 50% partial pressure of oxygen in membrane free hemoglobin solution; in short: as §2
[7] = species on record: Homo sapiens; experiment: Ability of 0.2 mM to reduce affinity of hemoglobin for oxygen is assessed from 50% partial pressure of oxygen in intact red cells; in short: as §1
[8] = species on record: Homo sapiens; experiment: Ability of 0.5 mM to reduce affinity of hemoglobin for oxygen is assessed from 50% partial pressure of oxygen in intact red cells; in short: as §1
[9] = species on record: Homo sapiens; experiment: Ability of 0.05 mM to reduce affinity of hemoglobin for oxygen is assessed from 50% partial pressure of oxygen in membrane free hemoglobin solution; in short: as §2
[10] = species on record: Homo sapiens; experiment: Ability of 0.1 mM to reduce affinity of hemoglobin for oxygen is assessed from 50% partial pressure of oxygen in intact red cells; in short: as §1
[11] = species on record: Homo sapiens; experiment: Ability of 0.05 mM to reduce affinity of hemoglobin for oxygen is assessed from 50% partial pressure of oxygen in intact red cells; in short: as §1
[12] = species on record: Homo sapiens; experiment: Ability of 0.1 mM to reduce affinity of hemoglobin for oxygen is assessed from 50% partial pressure of oxygen in membrane free hemoglobin solution; in short: as §2
[13] = species on record: Homo sapiens; experiment: Ability of 1 mm to reduce affinity of hemoglobin for oxygen is assessed from 50% partial pressure of oxygen in intact red cells; in short: as §1
[14] = species on record: Homo sapiens; experiment: Ability of 0.5 mm to reduce affinity of hemoglobin for oxygen is assessed from 50% partial pressure of oxygen in intact red cells; in short: as §1

Hemoglobin HbA (Homo sapiens), sequence (P68871 2-147 partner limits assumed): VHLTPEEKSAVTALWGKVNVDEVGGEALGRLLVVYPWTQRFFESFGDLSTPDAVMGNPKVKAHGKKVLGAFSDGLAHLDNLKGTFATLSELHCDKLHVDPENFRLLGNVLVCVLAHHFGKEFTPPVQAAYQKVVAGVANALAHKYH
Hemoglobin HbA (Homo sapiens), sequence (P69905 2-142 limits assumed): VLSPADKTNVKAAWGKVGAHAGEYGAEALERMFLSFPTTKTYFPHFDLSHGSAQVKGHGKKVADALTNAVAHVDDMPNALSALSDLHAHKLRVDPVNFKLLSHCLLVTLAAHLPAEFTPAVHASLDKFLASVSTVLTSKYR

SMILES	P50 [1]	Ratio [2]	P50 [3]	P50 [4]	also measured
CC(C)(Oc1ccc(NC(=O)Nc2ccccc2Cl)cc1)C(=O)O	16.2 mmHg	1.75 and 1.42	14.2 mmHg	–	–
COc1ccc(NC(=O)Nc2ccc(OC(C)(C)C(=O)O)cc2)cc1	12.5 mmHg	2.11 and 1.25	19 mmHg	–	–
CC(C)(Oc1ccc(NC(=O)Nc2ccc(F)cc2)cc1)C(=O)O	12.5 mmHg	2 and 1.38	18 mmHg	–	–
CC(C)(Oc1ccc(NC(=O)Nc2ccc(O)cc2)cc1)C(=O)O	8.5 mmHg	1.68 and 1.21	11 mmHg	–	–
Cc1cc(C)c(NC(=O)Nc2ccc(OC(C)(C)C(=O)O)cc2)c(C)c1	12 mmHg	1 and 1.26	6.5 mmHg	–	–
CC(C)(Oc1ccc(NC(=O)c2ccc(Cl)cc2)cc1)C(=O)O	–	5.35 [middle of 4 runs]	39 mmHg	27 mmHg	P50 [5]: 37.5 mmHg and 19 mmHg
CCOC(=O)Nc1ccc(NC(=O)Nc2ccc(OC(C)(C)C(=O)O)cc2)cc1	11.5 mmHg	1.61 and 1.27	10.5 mmHg	–	–
CC(C)(Oc1ccc(NC(=O)Nc2ccc(Cl)cc2Cl)cc1)C(=O)O	–	2.04 [middle of 4 runs]	–	15.5 mmHg	P50 [6]: 9.75 mmHg; P50 [7]: 14.75 mmHg; P50 [8]: 21.25 mmHg
CC(C)(Oc1ccc(NC(=O)Nc2cccc(Cl)c2Cl)cc1)C(=O)O	–	2.46 [middle of 4 runs]	–	16 mmHg	P50 [6]: 12.5 mmHg; P50 [7]: 18.5 mmHg
CC(C)(Oc1ccc(NC(=O)Nc2ccccc2)cc1)C(=O)O	10 mmHg	1.42 and 1.05	10 mmHg	–	–
CC(C)(Oc1ccc(NC(=O)COc2ccc(Cl)cc2)cc1)C(=O)O	17.5 mmHg	1.27 and 1.84	9.25 mmHg	–	–
CC(C)(Oc1ccc(NC(=O)Nc2ccc(Cl)c(Cl)c2)cc1)C(=O)O	–	2.29 [middle of 4 runs]	–	28.5 mmHg	P50 [6]: 14.2 mmHg; P50 [7]: 15.5 mmHg; P50 [8]: 23.5 mmHg
Cc1ccc(NC(=O)Nc2ccc(OC(C)(C)C(=O)O)cc2)cc1	15.5 mmHg	2.88 and 1.72	26 mmHg	–	–
CC(C)(Oc1ccc(CCNC(=O)c2cc(Cl)cc(Cl)c2)cc1)C(=O)O	–	1.78 and 1.42 and 2.33	12.5 mmHg	10 mmHg	P50 [5]: 22.75 mmHg; P50 [8]: 17.75 mmHg
CC(C)(Oc1ccc(NC(=O)Nc2cc(Cl)cc(Cl)c2)cc1)C(=O)O	–	4.43 [middle of 4 runs]	–	44.5 mmHg	P50 [6]: 20.5 mmHg; P50 [7]: 22.75 mmHg; P50 [8]: 51 mmHg
CC(C)(Oc1ccc(CCNC(=O)c2ccc(Cl)cc2)cc1)C(=O)O [BEZAFIBRATE]	–	1.63 [middle of 4 runs]	14.2 mmHg	9 mmHg	P50 [5]: 17 mmHg; P50 [8]: 14.5 mmHg
Cc1ccc(NC(=O)Nc2ccc(OC(C)(C)C(=O)O)cc2)cc1C	18.5 mmHg	2.53 [middle of 4 runs]	27.2 mmHg	16.5 mmHg	P50 [8]: 14.5 mmHg
CC(C)(Oc1ccc(CC(NC(=O)c2ccc(Cl)cc2)C(=O)O)cc1)C(=O)O (configuration not stated)	12 mmHg	1.07 and 1.26	7.5 mmHg	–	–
CC(C)(Oc1ccc(NC(=O)Nc2cc(Cl)c(Cl)cc2Cl)cc1)C(=O)O	–	–	–	–	P50 [9]: 9 mmHg; P50 [6]: 16.8 mmHg; P50 [7]: 31 mmHg; P50 [10]: 17.75 mmHg; P50 [11]: 14.25 mmHg; P50 [12]: 12 mmHg
CC(C)(Oc1ccc(NC(=O)CNC(=O)c2ccc(Cl)cc2)cc1)C(=O)O	12 mmHg	1.14 and 1.36	8.5 mmHg	–	–

SMILES	P50 [1]	Ratio [2]	P50 [3]	P50 [4]	also measured
CC(C)(Oc1ccc(NC(=O)Nc2cc(Cl)c(Cl)c(Cl)c2)cc1)C(=O)O	–	–	–	–	P50 [9]: 16.2 mmHg; P50 [6]: 57.2 mmHg; P50 [7]: 60 mmHg; P50 [10]: 35 mmHg; P50 [11]: 27.5 mmHg; P50 [12]: 28.5 mmHg
CC(C)(Oc1ccc(NC(=O)Nc2cc(Cl)ccc2Cl)cc1)C(=O)O	–	2.56 [middle of 4 runs]	–	18 mmHg	P50 [6]: 11.5 mmHg; P50 [7]: 15.83 mmHg; P50 [8]: 23.75 mmHg
CC(C)(Oc1ccc(NC(=O)Nc2ccc(Cl)cc2)cc1)C(=O)O	19.5 mmHg	2.7 and 1.64	21.8 mmHg	–	–
CC(C)(Oc1ccc(NC(=N)Nc2ccc(Cl)cc2)cc1)C(=O)O	16 mmHg	1.14 and 1.39	9 mmHg	–	–
CC(C)(Oc1ccc(NS(=O)(=O)Cc2ccccc2)cc1)C(=O)O	11.5 mmHg	1.34 and 1.64	9.16 mmHg	–	–
CC(C)(Oc1ccc(NC(=O)Nc2cccc(Cl)c2)cc1)C(=O)O	17.75 mmHg	2.89 and 1.5	22 mmHg	–	–
CC(C)(Oc1ccc(NC(=O)c2cc(Cl)cc(Cl)c2)cc1)C(=O)O	–	2.34 [middle of 4 runs]	16 mmHg	12.2 mmHg	P50 [5]: 25.33 mmHg; P50 [8]: 19.66 mmHg
O=C(O)COc1ccc(NC(=O)Nc2ccc(Cl)c(Cl)c2)cc1	–	1.14 [middle of 4 runs]	–	10 mmHg	P50 [6]: 8 mmHg; P50 [7]: 11.5 mmHg; P50 [8]: 13 mmHg
COc1ccc(NC(=O)Nc2ccc(OC(C)(C)C(=O)O)cc2)cc1OC	8.5 mmHg	2.07 and 1	14.5 mmHg	–	–
CC(C)(Oc1ccc(NC(=O)Nc2ccc(Cl)c([N+](=O)[O-])c2)cc1)C(=O)O	–	5.43 [middle of 4 runs]	43.5 mmHg	30 mmHg	P50 [5]: 52.5 mmHg; P50 [8]: 40 mmHg
CC(C)(Oc1ccc(NC(=O)Nc2ccc(C=O)cc2)cc1)C(=O)O	20.5 mmHg	2.3 and 2.15	15 mmHg	–	–
CC(=O)Oc1ccc(NC(=O)Nc2ccc(OC(C)(C)C(=O)O)cc2)cc1	16 mmHg	1.64 and 1.77	11.5 mmHg	–	–
CC(C)(Oc1ccc(-c2ccccc2)cc1)C(=O)O	15.5 mmHg	1 and 1.63	7 mmHg	–	–
CC(C)(Oc1ccc(NC(=O)Nc2ccc([N+](=O)[O-])cc2)cc1)C(=O)O	–	2.79 [middle of 4 runs]	19 mmHg	13 mmHg	P50 [13]: 26.5 mmHg; P50 [14]: 21 mmHg
CC(C)(Oc1ccc(NC(=O)Nc2ccc(C(=O)O)cc2)cc1)C(=O)O	9 mmHg	1.14 and 1	8 mmHg	–	–
CC(C)(Oc1ccc(NC(=O)Nc2cc([N+](=O)[O-])ccc2Cl)cc1)C(=O)O	40 mmHg	3.61 and 4.21	23.5 mmHg	–	–
CC(C)(Oc1ccc(NC(=O)Nc2ccc3c(c2)OCO3)cc1)C(=O)O	–	2.15 and 1.05	14 mmHg	–	P50 [5]: 9.5 mmHg
COc1cc(NC(=O)Nc2ccc(OC(C)(C)C(=O)O)cc2)cc(OC)c1OC	9.5 mmHg	1.64 and 1.05	11.5 mmHg	–	–
CC(C)(Oc1ccc(NC(=O)Nc2ccccc2O)cc1)C(=O)O	10 mmHg	1.91 and 1.42	12.5 mmHg	–	–
CC(C)(Oc1ccc(NC(=O)Nc2cc(F)cc(F)c2)cc1)C(=O)O	–	1.99 [middle of 4 runs]	15.2 mmHg	12.2 mmHg	P50 [5]: 21 mmHg; P50 [8]: 15 mmHg
